In ChEMBL document CHEMBL4257511, “Effect of N-1 arylation of monastrol on kinesin Eg5 inhibition in glioma cell lines” (Medchemcomm, 2018):
Active and inactive are the calls of the source. No cut-off for these calls is given here.

Key:
[1] = system: U138-MG; test: Antiproliferative activity against human U138MG cells assessed as reduction in cell viability at 100 uM after 24 hrs by MTS assay relative to control; assay type: functional
Summary of the method: (§1)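 Glioma cells grown in DMEM with penicillin/streptomycin and FBS (15% or 5%, by line), 37 °C, 5% CO2; seeded and grown to semi-confluence, then exposed 24 h to 5, 10, 25, 50 and 100 μM. MTS reagent added for 2 h; absorbance at 490 nm. Viability expressed as percent of untreated control (100%); means ± SD of three independent experiments.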

[2] = system: C6; test: Antiproliferative activity against rat C6 cells assessed as reduction in cell viability at 100 uM after 24 hrs by MTS assay relative to control; assay type: functional; summary of the method: as §1
[3] = system: U138-MG; test: Antiproliferative activity against human U138MG cells after 24 hrs by MTS assay; assay type: functional, cell-based; summary of the method: as §1
[4] = system: C6; test: Antiproliferative activity against rat C6 cells after 24 hrs by MTS assay; assay type: functional, cell-based; settings: C6, 24 h; summary of the method: as §1
[5] = system: C6; test: Cell cycle arrest in rat C6 cells assessed as accumulation at G2/M phase at 100 uM after 24 hrs by propidium iodide staining based flow cytometry; assay type: functional
Summary of the method: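 Cells grown to semi-confluence, treated 24 h (U138: 150 or 200 μM; C6: 50 or 100 μM), washed twice in PBS pH 7.4, harvested and resuspended at 10^6 cells/ml in Tris-HCl pH 7.6, 3.5 mM trisodium citrate, 0.1% NP40, 100 μg/mL RNase, 50 μg/mL PI. After 15 min, sub-G1, G0/G1, S and G2/M fractions read by flow cytometry.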

[6] = system: U138-MG; test: Induction of apoptosis in human U138MG cells at 200 uM after 48 hrs by Annexin V/propidium iodide staining based flow cytometry; assay type: functional, cell-based
Summary of the method: (§2)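 After 48 h exposure (U138: 150 or 200 μM; C6: 50 or 100 μM), cells washed twice in cold PBS pH 7.4 and counted. 10^5 cells stained with FITC-annexin V and PI in binding buffer, 15 min at room temperature in the dark, then read by two-colour flow cytometry. Early apoptotic annexin+/PI−, late apoptotic annexin+/PI+, necrotic annexin−/PI+.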

[7] = system: U138-MG; test: Induction of necrosis in human U138MG cells at 200 uM after 48 hrs by Annexin V/propidium iodide staining based flow cytometry; assay type: functional, cell-based; summary of the method: as §2
[8] = system: C6; test: Induction of apoptosis in rat C6 cells at 100 uM after 48 hrs by Annexin V/propidium iodide staining based flow cytometry; assay type: functional, cell-based; summary of the method: as §2
[9] = molecular target: T1, Kinesin family member 11 (Rattus norvegicus) (UniProt F1MAB8); test: Inhibition of EG5 in rat C6 cells assessed as monopolar spindle formation at 100 uM after 24 hrs by Hoechst staining based immunofluorescence microscopic method; assay type: cell-based
T1 sequence (whole entry): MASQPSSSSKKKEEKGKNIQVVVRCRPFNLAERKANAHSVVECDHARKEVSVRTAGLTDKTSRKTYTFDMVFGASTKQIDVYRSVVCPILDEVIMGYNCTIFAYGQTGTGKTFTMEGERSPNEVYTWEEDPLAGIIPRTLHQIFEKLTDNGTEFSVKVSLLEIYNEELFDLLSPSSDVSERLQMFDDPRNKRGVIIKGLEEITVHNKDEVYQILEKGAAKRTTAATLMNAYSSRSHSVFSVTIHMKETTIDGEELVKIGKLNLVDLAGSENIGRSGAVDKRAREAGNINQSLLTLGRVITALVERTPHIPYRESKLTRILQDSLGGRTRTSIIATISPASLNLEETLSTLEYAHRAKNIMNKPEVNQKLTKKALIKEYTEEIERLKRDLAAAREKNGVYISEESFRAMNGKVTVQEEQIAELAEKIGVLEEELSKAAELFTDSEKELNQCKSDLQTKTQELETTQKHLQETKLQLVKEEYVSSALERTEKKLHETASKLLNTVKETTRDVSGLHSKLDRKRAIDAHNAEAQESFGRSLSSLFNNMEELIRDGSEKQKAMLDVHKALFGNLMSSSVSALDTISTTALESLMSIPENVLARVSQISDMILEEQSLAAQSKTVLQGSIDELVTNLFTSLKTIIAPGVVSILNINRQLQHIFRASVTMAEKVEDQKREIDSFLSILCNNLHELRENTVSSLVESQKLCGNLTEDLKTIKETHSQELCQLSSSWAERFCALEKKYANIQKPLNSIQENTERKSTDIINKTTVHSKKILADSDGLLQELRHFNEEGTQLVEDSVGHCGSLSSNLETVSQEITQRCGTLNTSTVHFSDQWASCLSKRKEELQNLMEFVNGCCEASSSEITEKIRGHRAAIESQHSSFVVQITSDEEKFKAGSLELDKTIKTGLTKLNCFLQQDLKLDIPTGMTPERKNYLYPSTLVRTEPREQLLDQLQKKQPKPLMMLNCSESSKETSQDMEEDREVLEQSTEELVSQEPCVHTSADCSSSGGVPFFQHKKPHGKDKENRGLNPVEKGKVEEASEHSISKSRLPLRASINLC
Summary of the method: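 Glioma cells allowed to adhere 48 h, then treated 24 h (U138: 150 or 200 μM; C6: 50 or 100 μM). Fixed cells probed with rabbit anti-α-tubulin for 90 min, then FITC goat anti-rabbit for 1 h, with Hoechst nuclear counterstain. Monopolar spindles scored by confocal microscopy at 600×.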

[10] = Toxicity in Caenorhabditis elegans N2 L1 larva assessed as mortality incubated for 30 mins on rotator and measured after 24 hrs; assay type: organism-based; settings: in vivo
Summary of the method: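 Wild-type N2 worms kept on NGM plates seeded with E. coli OP50 at 20 °C and synchronized to L1 by bleaching. L1 larvae (2.500 worms per dose) exposed acutely to five doses from 6.25 to 200 mM, 20 °C, 30 min with constant rotation. Washed three times in M9, plated on OP50-seeded NGM, survivors counted at 24 h. LC50 derived from dose–response curves.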

[11] = molecular target: T2, Kinesin-like protein KIF11 (Homo sapiens) (UniProt P52732); settings: 200 uM
T2 sequence (whole entry): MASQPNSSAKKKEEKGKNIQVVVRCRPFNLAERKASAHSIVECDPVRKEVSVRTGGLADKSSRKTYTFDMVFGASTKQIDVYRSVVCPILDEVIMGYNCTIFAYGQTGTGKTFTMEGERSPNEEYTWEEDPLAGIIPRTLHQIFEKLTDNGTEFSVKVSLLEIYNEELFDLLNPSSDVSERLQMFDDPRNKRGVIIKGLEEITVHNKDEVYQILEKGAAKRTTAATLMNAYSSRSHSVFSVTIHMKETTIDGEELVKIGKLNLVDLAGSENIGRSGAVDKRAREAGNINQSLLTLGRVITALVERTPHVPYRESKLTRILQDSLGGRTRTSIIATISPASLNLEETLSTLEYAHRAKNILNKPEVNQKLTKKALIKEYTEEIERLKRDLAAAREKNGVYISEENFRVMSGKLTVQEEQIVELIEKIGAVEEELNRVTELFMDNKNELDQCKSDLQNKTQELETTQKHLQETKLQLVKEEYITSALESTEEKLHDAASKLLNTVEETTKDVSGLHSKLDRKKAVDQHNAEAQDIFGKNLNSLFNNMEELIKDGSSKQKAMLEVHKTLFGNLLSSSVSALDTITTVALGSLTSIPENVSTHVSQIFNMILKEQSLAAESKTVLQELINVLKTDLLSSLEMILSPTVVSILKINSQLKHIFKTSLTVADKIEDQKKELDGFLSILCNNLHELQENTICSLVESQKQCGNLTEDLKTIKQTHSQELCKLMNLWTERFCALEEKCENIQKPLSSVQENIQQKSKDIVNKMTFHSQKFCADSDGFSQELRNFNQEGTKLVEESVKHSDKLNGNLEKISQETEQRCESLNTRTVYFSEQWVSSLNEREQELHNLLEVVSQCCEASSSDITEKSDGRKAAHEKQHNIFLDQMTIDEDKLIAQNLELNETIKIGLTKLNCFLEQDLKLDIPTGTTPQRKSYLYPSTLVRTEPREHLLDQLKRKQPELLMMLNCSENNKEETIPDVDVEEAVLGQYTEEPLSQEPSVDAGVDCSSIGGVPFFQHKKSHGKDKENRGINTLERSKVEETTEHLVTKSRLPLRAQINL

[12] = system: C6 (Rattus norvegicus); test: Cell cycle arrest in rat C6 cells assessed as accumulation at G2/M phase at 100 uM after 24 hrs by propidium iodide staining based flow cytometry relative to control

CCOC(=O)C1=C(C)NC(=S)NC1c1cccc(O)c1 (configuration not stated) [MONASTROL]
Activity [1]: 20.8%
Activity [2]: Active
IC50 [3]: > 0.2 mM
IC50 [4]: > 0.2 mM
Activity [5]: Active
Activity [6]: Active
Activity [7]: Active
Activity [8]: Active
inhibition [9]: Active
LC50 at 24 h [10]: 80.1 mM
inhibition [11]: Active
Activity [12]: 27.4%
